# Screens deposited in PubChem by several laboratories.
# Shown are actives, neighbours in structure and some others; about 11% of the full set was active somewhere.
# S1P1 ag pot: activates or potentiates agonism at human S1P1 receptor | S1P1 CRE-bla cells, forskolin, beta-lactamase FRET, potentiator mode; S1P1 agonist co-added at EC20, 2 nM; 100% = saturating reference agonist, 0% = basal | 56,000 tested, 0.57% active | activation, % at 9.5 µM | P21453;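 active = activation above a cutoff set at the mean activation of all tested compounds plus 3 SD, cut at about 54% in these data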;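 also: forskolin at 4 µM as EC80 and the EC20 agonist is SEW2871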
# D1 allo mod: allosteric modulators of human D1 dopamine receptor; P21728; HEK293 D1, CRE-luciferase, dopamine EC30 potentiation; actives deviate in either direction; B-score at 10 µM; 58,000 tested, 5.9% active; AID 641;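 active = luminescence count or its row- and column-corrected plate score outside the 99.7% band of the plate's sample wells, on either side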
# Target sequence (P21728 whole entry, looked up): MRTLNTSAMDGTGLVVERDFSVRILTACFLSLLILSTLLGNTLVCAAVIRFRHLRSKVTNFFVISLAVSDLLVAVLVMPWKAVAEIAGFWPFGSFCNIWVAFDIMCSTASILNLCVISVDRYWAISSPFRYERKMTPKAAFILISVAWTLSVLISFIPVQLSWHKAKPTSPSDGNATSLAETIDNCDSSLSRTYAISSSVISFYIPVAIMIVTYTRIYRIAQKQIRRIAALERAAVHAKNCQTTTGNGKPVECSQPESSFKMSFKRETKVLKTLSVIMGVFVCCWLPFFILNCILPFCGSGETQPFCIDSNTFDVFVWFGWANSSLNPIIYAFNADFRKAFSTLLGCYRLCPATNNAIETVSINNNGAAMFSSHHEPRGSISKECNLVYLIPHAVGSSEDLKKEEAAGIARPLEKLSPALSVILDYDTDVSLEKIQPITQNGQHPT
# M1 ag: agonists of M1 muscarinic receptor | CHO-M1 cells, Fluo-4 calcium fluorescence, agonist mode; active compounds read high | B-score at 10 µM | 64,000 tested, 3% active;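 active = fluorescence rise, raw or as B-score row- and column-corrected plate score, outside the 99.7% band of its plate's samples, either direction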
# S1P3 ag: activates the human S1P3 receptor; 60,000 tested, 0.1% active; S1P3 NFAT-BLA reporter cells, agonism, FRET ratio; relative to 1 µM S1P, basal subtracted; activation, % at 4.5 µM; AID 373; Q99500;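 active = activation above the screen-wide mean plus 3 SD, cut at about 4.5% in these data, passing the limit was not always enough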
#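 Assay system: CHO cells stably expressing human S1P3, Gα16 and NFAT-β-lactamase reporter. Timing: overnight plating, 4 h compound 37 °C, 2 h substrate RT. Signal: β-lactamase FRET emission ratio 460/535 nm. Measure: percent activation versus median 1 µM S1P response, basal-subtracted, per plate. Repeats: primary screen single test, confirmation screen in triplicate.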
# M1 antag: antagonists of rat M1 muscarinic receptor | B-score at 10 µM | 64,000 tested, 3.4% active | CHO-M1 cells, Fluo-4 calcium, ACh EC80 antagonist mode; active compounds read low | P08482;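 active = calcium fluorescence response, raw or row-and-column corrected B-score, differing from the plate sample mean either way at a set confidence level, mostly lower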
# TNAP act DEA: activates human TNAP at intermediate phosphate acceptor concentration | 64,000 tested, under 10 active | purified TNAP, CDP-star luminescence, 100 mM DEA, 30 min; active compounds read high; scale: 0 levamisole-inhibited, 1 vehicle-only enzyme | activation factor at 20 µM;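 active = activation factor of at least 2 at 20 µM, relative to controls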
# M1 agonist conf: confirmation of rat M1 muscarinic receptor agonists. shares compounds with M1 ag. CHO-M1 cells, Fluo-4 calcium fluorescence, agonist mode; actives lie on both sides. fluorescence change (max-min) at 10 µM. 1,700 tested, 19% active;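 active = fluorescence change differs from the solvent-only DMSO control mean at a set confidence level in both duplicate runs; inconclusive = differs from solvent-only control mean in just one of two runs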;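 also: an EC20 dose of acetylcholine follows compound addition during the same imaging run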
# M4 agonist ctr: counter-screen for M1 agonists: activity at rat M4 receptor; shares compounds with M1 ag; CHO M4/Gqi5 cells, Fluo-4 calcium fluorescence, agonist mode; actives lie on both sides; fluorescence change (max-min) at 10 µM; 1,700 tested, 9% active; AID 1741;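 active = fluorescence change differing from the plate's solvent-only control wells at 99.7% confidence in both duplicates, whether higher or lower; inconclusive = differs from solvent controls in only one of two duplicates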
# M1 antag conf: confirmation of rat M1 muscarinic receptor antagonists | CHO-M1 cells, Fluo-4 calcium, ACh EC80 antagonism; active compounds read low | shares compounds with M1 antag | calcium response (max-min fluorescence) at 10 µM | 1,700 tested, 43% active;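 active = calcium response below the same-plate mean of wells given acetylcholine alone at its 80%-effect dose, minus 3 SD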
# mGluR4 antag: mGluR4 (human) activity, M1 antagonist secondary assay. shares compounds with M1 antag. CHO-mGluR4 calcium flux, Fluo-4 fluorescence, glutamate EC80; active compounds read low. fluorescence response (max-min) at 10 µM. 1,700 tested, 0.9% active;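 active = fluorescence response below the plate's average for near-maximal glutamate wells, less 3 SD of those wells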;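 also: raw unnormalized fluorescence span taken in the window right after glutamate addition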
# D1 mod confirm: D1 receptor (human) allosteric modulation, confirmed | HEK293 D1 CRE-luciferase, dopamine EC30 potentiation; active compounds read high | shares compounds with D1 allo mod | luminescence at 10 µM | 2,200 tested, 88% active | AID 642;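 active = luminescence in either of two replicates above the same-plate mean plus 3 SD of the low-dose dopamine control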
# D1 no dopamine: activates D1 CRE-luciferase signal without dopamine present; shares compounds with D1 allo mod; HEK293 D1 CRE-luciferase, luminescence, no dopamine; active compounds read high; luminescence at 10 µM; 1,900 tested, 0.8% active; in the data active = luminescence above about 3900
# Isoprot counter: counter-screen for D1 modulators: isoproterenol response in HEK293 cells | 2,200 tested, 63% active | shares compounds with D1 allo mod | luminescence at 10 µM | HEK293 D1 CRE-luciferase, isoproterenol EC30 counter-screen; active compounds read high;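 active = luminescence in either replicate above plate mean of wells with a partly effective reference agonist dose plus 3 SD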;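 also: isoproterenol raises cAMP through native beta-adrenoceptor Gs so signal bypasses D1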
# A number is an active result; i = inactive; ? = inconclusive; nt = no result given.
SMILES,S1P1 ag pot,D1 allo mod,M1 ag,S1P3 ag,M1 antag,TNAP act DEA,M1 agonist conf,M4 agonist ctr,others
CCOc1ccc(Br)c(C2(O)CC(C)N(C)CC2C)c1 (centres undefined),i,i,i,i,i,i,nt,nt,
CN(C)c1ccc(N=Cc2c(O)n(CCC3=CCCCC3)c(=O)[nH]c2=O)cc1,i,i,7.9,i,i,i,?,i,
N#Cc1ccccc1Cn1cc(C(=O)c2ccco2)c2ccccc21,i,i,i,i,i,i,nt,nt,
CSc1ccc(C(=O)C(C)(C)N2CCOCC2)cc1,i,i,i,i,i,i,nt,nt,
O=c1[nH]c(=O)n(-c2ccc(F)cc2)c(O)c1C=Nc1ccccc1N1CCCC1,i,i,4.2,i,i,i,i,?,
Cc1ccccc1-n1c(O)c(C=NCCN2CCOCC2)c(=O)[nH]c1=O,i,i,i,i,i,i,nt,nt,
COc1ccc(CCNC(=O)c2c(N)n(CCN3CCOCC3)c3nc4ccccc4nc23)cc1,i,i,i,i,i,i,nt,nt,
COCCNC(=O)c1c(NC(=O)c2ccco2)n(Cc2ccccc2)c2nc3ccccc3nc12,i,4.3,3.6,i,i,i,i,i,D1 mod confirm=10288;D1 no dopamine=i;Isoprot counter=i
FC(F)(F)C1=NC(C(F)(F)F)=NP(N2CCOCC2)(N2CCOCC2)=N1,i,i,i,i,i,i,nt,nt,
COc1cc(CN2CCN(C(=O)COc3ccccc3)CC2)cc(OC)c1OC,i,i,i,i,i,i,nt,nt,
CCCCNC(=O)Nc1ccc(C(O)(C(=O)OCC)C(F)(F)F)cc1 (centres undefined),i,i,i,i,i,i,nt,nt,
Cc1ccc2c(c1)C1CN(C)CCC1N2C(=O)COc1ccc(S(=O)(=O)N2CCOCC2)cc1 (centres undefined),i,nt,i,i,i,i,nt,nt,
CCCCn1c(N)c(C(=O)NCCN2CCOCC2)c2nc3ccccc3nc21,i,nt,i,i,i,i,nt,nt,
CCN(CC)c1ccc(N=Cc2c(O)n(CCC3=CCCCC3)c(=O)[nH]c2=O)cc1,i,i,109,i,i,i,578,627,
Cc1cc2c(C(F)(F)F)cc(=O)oc2c2c1NCCC2,i,i,205,i,i,i,1315,1119,
COc1ccc(-n2c(O)c(C(C)=NCc3ccco3)c(=O)[nH]c2=O)cc1,i,i,i,i,i,i,nt,nt,
CCCS(=O)(=O)N1CCCC(C(=O)N2CCC3(CC2)OCCO3)C1 (centres undefined),i,i,2,i,i,i,i,i,
COP(=O)(OC)C(O)C(Cl)(Cl)Cl (centres undefined),i,i,i,i,i,i,nt,nt,
CCNCC1(c2ccc(OC)c(OC)c2)CCCC1,i,i,47,i,-15,i,i,i,
Cn1c2ccccc2c2c(C(=O)N3CCC4(CC3)OCCO4)cn(C3CCCC3)c(=O)c21,nt,i,14,nt,i,i,i,i,
COCCn1cc(C(=O)N2CCC3(CC2)OCCO3)c2c3ccccc3n(C)c2c1=O,i,i,i,i,i,i,nt,nt,
CN(CC1COc2ccccc2O1)c1nc(-c2cccnc2)nc2ccccc12 (centres undefined),i,i,i,i,-3.9,i,nt,nt,M1 antag conf=i;mGluR4 antag=i
O=C(c1ccco1)C12CN3CN(CN(C3)C1)C2,i,nt,i,i,i,i,nt,nt,
N=C(N)c1c(O)n(C2CCCCC2)c(=O)n(C2CCCCC2)c1=O,i,i,i,i,i,i,nt,nt,
CN1C2CCC1CC(OC(=O)c1ccc(Cl)cc1)C2 (centres undefined),i,i,i,i,-19,i,nt,nt,M1 antag conf=61;mGluR4 antag=i
SMILES,S1P1 ag pot,D1 allo mod,M1 ag,S1P3 ag,M1 antag,TNAP act DEA,M1 agonist conf,M4 agonist ctr,others
O=C(c1cc(-c2ccccc2)nc2ccccc12)N1CCC2(CC1)OCCO2,nt,i,4.3,nt,i,i,i,i,
CCOC(=O)C1(c2ccccc2)CCN(Cc2cccc(C(=O)O)c2)CC1,i,i,i,i,-3.8,i,nt,nt,M1 antag conf=i;mGluR4 antag=i
COc1ccc(CN2CCCCC2c2cccnc2)cc1C (centres undefined),i,i,i,i,-5.4,i,nt,nt,M1 antag conf=482;mGluR4 antag=i
CCOC(=O)C1CCN(C(C)C(=O)c2c(C)[nH]c3cc(C)ccc23)CC1 (centres undefined),i,i,i,i,-4.3,i,nt,nt,M1 antag conf=445;mGluR4 antag=i
Cn1nc(-c2ccc(OCC(=O)N3CCN(Cc4ccccc4)CC3)cc2)c2ccccc2c1=O,i,i,5.4,i,-2,nt,?,i,
CN=C(SCc1cc2c(cc1Cl)OCO2)c1c(O)n(C)c(=O)n(C)c1=O,i,i,i,i,i,i,nt,nt,
O=c1[nH]c(=O)n(CCC2=CCCCC2)c(O)c1C=NCCN1CCNCC1,i,i,i,i,i,i,nt,nt,
CCc1cc2c(s1)NC(=O)CN=C2c1cccs1,i,i,i,i,i,i,nt,nt,
CC1CCC(NCCc2ccc3c(c2)OCO3)CC1 (centres undefined),i,i,i,i,-5.2,i,nt,nt,M1 antag conf=199;mGluR4 antag=i
C=CCn1c(O)c(C=Nc2ccc(N(CC)CC)cc2)c(=O)[nH]c1=O,i,nt,17,i,i,i,i,i,
CCCC(C)(COC(N)=O)COC(=O)NC(C)C (centres undefined),i,i,i,i,i,i,nt,nt,
CC(=NCCCN1CCOCC1)c1c(O)[nH]c(=O)[nH]c1=O,i,i,1.5,i,i,i,?,i,
CCCCCCOc1ccc(CN2CCN(C)CC2)cc1,i,-3.5,i,i,-3.3,i,nt,nt,M1 antag conf=502;mGluR4 antag=i
